# Sampled rows, rich in hits. Any-hit rate of the full collection: about 1.9%.
# Dynein cargo inh – dynein cargo transport inhibition | 3617.4 mouse cells, GR-EGFP nuclear translocation imaging; test concentration mostly 20 µM; stimulated with dexamethasone, 1 µM; active compounds read low | z-score, hits read low | hit rate 0.47% among 220,000 | AID 1381;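 active means plate z-score of nuclear minus cytoplasmic receptor signal below a set negative limit, without overly bright fluorescence or cell loss, cut at about -3.5 in these data, passing the limit was not always enough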;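 further: z-score of nuclear minus cytoplasmic ring GR-EGFP intensity difference per well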
#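 Schedule: 48 h induction, then 1 h compound, then 30 min agonist, 37 °C. Buffer or medium: tetracycline-free induction medium containing charcoal-stripped FBS. Reagent: 1.0 µM final dexamethasone stimulus. Evaluation: nuclear versus cytoplasmic GR-EGFP signal, averaged per well. Signal: high-content fluorescence imaging after fixation.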
# NCF1 inh – p47phox (human) inhibition; P14598; p47phox/p22phox peptide binding, fluorescence polarization, 2 h; inhibition, % at 24.7 µM; hit rate 0.53% among 220,000; AID 1274;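 active means inhibition above about 30%, limit read from the data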;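 further: 0% = p47phox with labelled peptide and 100% = labelled peptide alone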
# Target sequence (P14598 whole entry, looked up): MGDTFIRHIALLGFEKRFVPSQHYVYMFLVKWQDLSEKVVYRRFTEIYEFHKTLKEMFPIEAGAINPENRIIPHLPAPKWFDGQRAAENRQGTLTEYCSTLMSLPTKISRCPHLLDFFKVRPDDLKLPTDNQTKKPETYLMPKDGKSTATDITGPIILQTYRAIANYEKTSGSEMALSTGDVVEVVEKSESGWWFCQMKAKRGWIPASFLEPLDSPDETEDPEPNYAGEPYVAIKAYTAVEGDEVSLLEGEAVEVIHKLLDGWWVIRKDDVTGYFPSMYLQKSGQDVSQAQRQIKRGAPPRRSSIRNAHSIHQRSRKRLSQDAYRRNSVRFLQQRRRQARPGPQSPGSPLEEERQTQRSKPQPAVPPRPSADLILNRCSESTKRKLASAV
# RAM inhibit – inhibitors of the yeast RAM network; S. cerevisiae dse1pr::URA3 reporter, 5-FOA growth OD615, 2 d; analog-sensitive cbk1-as2 kinase mutant strain; inhibition, % at 50 µM; hit rate 1.8% among 190,000; AID 868;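 active means inhibition above a set limit, 3 SD over mean compound inhibition, cut at about 8.4% in these data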;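 further: 0% = DMSO-only wells with no growth and 100% = 10 µM 1-NA-PP1 full growth; inhibition rescues growth on 5-FOA so higher OD means more RAM inhibition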
# p-CIP stab down – compounds decreasing mouse p/CIP protein stability; F442A p/CIP-EGFP cells, EGFP fluorescence, 16 h; decrease of EGFP signal, % at 10 µM; hit rate 0.01% among 290,000; AID 1984;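 active means EGFP signal decrease of at least 30% at 10 µM or well 3 SD below plate mean, unless failing retest; inactive means the rest, including hits failing retest or dose response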
# * marks the source's active call; other numbers are inactive results; . = not tested or not shown.
SMILES,Dynein cargo inh,NCF1 inh,RAM inhibit,p-CIP stab down
O=C1OC(/C=C/c2ccc(Cl)cc2Cl)=NC/1=C\c1cccs1,-0.77,18,9.5*,-10
CN(/N=C/c1ccc(-c2ccc([N+](=O)[O-])cc2)o1)c1ccccc1,.,.,.,-405
CCOC(=O)c1cccc(NC(=O)CSc2nnnn2C)c1,-0.79,-7,1,10
COc1ccc(NS(=O)(=O)c2cc(NC(=O)/C=C/c3ccccc3OC)ccc2N2CCCCC2)cc1,-0.35,-48,11*,2
CCc1c(C)c(C#N)c2[nH]c3ccccc3n2c1=S,-0.96,30*,.,-1
CS(=O)(=O)c1ccc(Sc2nc3ccccc3s2)c([N+](=O)[O-])c1,2.2,-1,3,-1
Cc1cc(Br)ccc1SCC(=O)OCC(=O)NC(C)c1ccccc1 (stereo not drawn),-0.99,-9,1,-14
COc1cc2c(cc1NC(=S)NC(=O)/C=C/c1ccc(OC)c(OC)c1)oc1ccccc12,0.38,37*,-1,8
COCCN1CCN(C(=O)C2CCC(=O)N(Cc3cccc(C(F)(F)F)c3)C2)CC1 (stereo not drawn),.,.,.,-2
O=C(NCc1ccc2c(c1)OCO2)c1ccc(NS(=O)(=O)c2ccc3c(c2)OCCO3)cc1,-0.72,-13,8.5*,-12
Cc1noc(C)c1C(=O)N1CCCc2ccccc21,-0.18,53*,3,6
Cc1ccc(C(=O)N2CCN(c3nc4ccccc4n3C)CC2)cc1,.,.,.,-5
Cc1ccc(Cn2ncc3c(N4CCOCC4)ncnc32)cc1,0.77,-5,1,11
Cc1noc(C)c1COc1cccc(C(=O)OCCOc2ccc(F)cc2)c1,-0.57,-18,8.7*,5
CCOc1ccc(N(CC(=O)NCc2ccccc2)C(=O)Cn2nnc(-c3ccc(C)o3)n2)cc1,.,.,.,-3
Cc1ccc(NC(=O)C(OC(=O)c2ccc(F)cc2)c2ccccc2)cc1Cl (stereo not drawn),-1.2,-34,0,-2
COc1cc(/C=C(\C#N)C(=O)NCc2ccccc2)ccc1OCc1ccc(C(=O)O)cc1,-1.8,-16,.,4
Cc1ccc(/C=[N+](/C)[O-])cc1,1.8,10,-2,1
COc1cccc(NC(=S)N(CCCN2CCCC2)Cc2cccn2Cc2ccc(Cl)cc2)c1,2.6,-10,4,-5
O=C(CSc1nnc(COc2ccc(Cl)cc2)n1Cc1ccco1)c1ccccc1F,-0.76,-9,6,3
O=C(O)CCNC(=O)c1ccc(Br)o1,-0.67,-4,0,0
COc1cccc(/C=C/C(=O)Oc2ccc(C(=O)c3ccc(F)cc3)cc2)c1,-0.76,-17,8.7*,2
C#CCOCCOCCOCCNc1nc(N2CCN(C(=O)[C@H](Cc3cc4ccccc4[nH]3)n3cc([C@@H](N)Cc4ccc(O)cc4)nn3)CC2)nc(N2CCN(C(=O)[C@H](Cc3cc4ccccc4[nH]3)n3cc([C@@H](N)CC(C)C)nn3)CC2)n1,-0.5,73*,.,-2
COc1ccc(CNS(=O)(=O)c2cc(CN3C(=O)c4cccnc4C3=O)ccc2OC)cc1,.,.,.,1
COc1ccc(C(=O)CSc2cc(C)nc3nc(C)nn23)cc1OC,0.19,129*,8,-4
SMILES,Dynein cargo inh,NCF1 inh,RAM inhibit,p-CIP stab down
COc1c(-c2ccc([N+](=O)[O-])cc2[N+](=O)[O-])c(=O)n(C)c(=O)n1C,.,.,.,-6
Cc1cc(/C=N/Nc2nc(N)ncc2[N+](=O)[O-])c(C)n1-c1cccc(C(F)(F)F)c1,-0.47,6,.,-4
O=[N+]([O-])c1ccc2nc(SCc3ccccc3Cl)sc2c1,0.1,-27,9.6*,-9
CN1CCN(c2ccccc2NC(=O)c2ccc(-c3cccc(Cl)c3)o2)CC1,.,.,.,-3
O=C1c2cccc3cccc(c23)C(=O)N1CCN1CCN(C(=S)Nc2ccc(Cl)cc2)CC1,1.3,32*,0,9
O=C(COC(=O)CCCN1C(=O)c2cccc3cccc(c23)C1=O)Nc1cccc(Br)c1,0.59,-11,6,5
Cc1noc(C)c1CSc1nnc(-c2c[nH]c3ccccc23)n1-c1ccc(Cl)cc1,2.1,0,9.4*,13
COc1ccccc1NC(=O)c1ccc(NC(=O)COC(=O)C(C)C)cc1,2.5,-8,-1,1
CNC(=O)OCc1cccc(COC(=O)NC)n1,-0.63,39*,3,-6
O=C(Nc1ccn(Cc2ccccc2F)n1)c1ccc(COc2ccccc2Cl)cc1,-0.11,-5,0,4
CC(C)CC(=O)N1CCN(C(=O)c2ccc(-c3ccccc3)cc2)CC1,.,.,.,-10
COc1ccccc1CNC(=O)c1cccnc1,.,.,.,-14
COc1ccc(/C=c2/sc3n(c2=O)C(c2ccccc2OC)C2=C(N=3)c3ccccc3CC2)cc1O (stereo not drawn),-0.24,-15,9.5*,-13
O=C(N=Nc1c(O)n(Cc2ccccc2)c2ccccc12)c1ccc(O)cc1,0.7,-3,4,-13
Cc1ccccc1NC(=O)CSCc1cc(=O)n2ccsc2n1,.,.,.,-6
CCc1cc(=O)oc2cc3occ(-c4ccc(OC)c(F)c4)c3cc12,-0.69,47*,3,-8
COc1ccc(-n2cc3c(-c4cccc(Br)c4)nnc(C)c3n2)cc1,-0.31,-80,11*,-10
CN(C)CCCn1c(SCC(=O)Nc2nc(-c3cccc(Br)c3)cs2)nc2ccccc2c1=O,1.9,76*,.,-10
CCC(C)NC(=O)c1ccc(NC(=O)C2=C(C)OCCS2)cc1 (stereo not drawn),.,.,.,-2
CC(=O)C(Cc1ccccc1)NC(=O)CN(C)Cc1ccccc1Cl (stereo not drawn),.,.,.,-4
COc1cc(-c2nnc(COc3ccc4ccccc4c3)o2)cc(OC)c1OC,-0.83,-2,9.4*,4
COC(=O)c1cc2c(-c3ccccc3)cc3ccccn3c-2c1C(=O)OC,0.9,53*,6,-8
O=C(COc1ccc([N+](=O)[O-])cc1)Nc1ccc(C(=O)Nc2ccccc2C(=O)O)cc1,0.071,48*,1,4
Cc1ccccc1CN(CC(=O)Nc1cccc([N+](=O)[O-])c1)S(=O)(=O)c1ccc(Cl)cc1,-1.9,-73,4,-8
CCOC(=O)[C@@H]1[C@H]2COc3ccccc3[C@H]2N2C(=O)N(c3ccc(OC)cc3)C(=O)[C@]12C,.,.,.,6
SMILES,Dynein cargo inh,NCF1 inh,RAM inhibit,p-CIP stab down
COc1ccc(/C=N/NC(=O)COc2cccc3cccnc23)cc1OC,-0.46,-11,-1,8
COc1ccc(OC)c(C(C[N+](=O)[O-])c2c(C)cc3ccccn23)c1 (stereo not drawn),.,.,.,2
Cc1cc(C)c2nc3nc(C)c(C)cc3c(N)c2c1,-1.7,35*,0,-16
N#CC(c1ccccc1)(c1ncc(C(F)(F)F)cc1Cl)N1CCOCC1 (stereo not drawn),-0.35,42*,1,-2
COc1ccc(/C=N/NC(=O)C(=O)N2CCCCCC2)cc1O,.,.,.,-11
CCn1c(CNC(=O)c2cccc(C)c2)nnc1SCC(=O)Nc1nnc(C)s1,.,.,.,0
CC(C)Cc1nc(N2CCN(C(=O)c3ccco3)CC2)c(C#N)c2c1CCC2,-0.4,-15,9.2*,-23
COc1ccc2cc(OC)c(C(=O)N3CCOCC3)cc2c1,-0.6,37*,1,-13
CCOC(=O)N/N=C/c1ccc(OCCSc2ccc(Cl)cc2)c(OC)c1,0.72,-1,9.9*,-13
